For assay [1], the system named is Leishmania major. In words: Antileishmanial activity against promastigote form of Leishmania major at 100 uM after 72 hrs by MTT assay. The format is functional. In a few lines: (§1)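 Log-phase promastigotes grown at 25 °C in phenol-red-free D-MEM/F-12 with 10% heat-inactivated FBS, washed in PBS, seeded at 2.5×10⁶/mL (100 µL/well). Compounds in triplicate wells, 72 h at 25 °C; amphotericin B standard. MTT (5 mg/mL stock) 3 h, stopped with 50% isopropanol/10% SDS, OD570 minus 690. Percent inhibition vs control; mean ± SEM of three independent experiments.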
In general terms: Tetrazolium dyes change colour on reduction, which living cells bring about.

Assay [2] can be described thus: Anticancer activity against Syrian golden hamster BHK21 cells at 10 uM after 48 hrs by SRB assay. The conditions noted are these: Mesocricetus auratus, BHK-21, 48 h; read-out: GI. Format: functional. The gist of the method:
(§2)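 RPMI-1640 culture with 10% heat-inactivated FBS, 2 mM glutamine, 1 mM pyruvate and penicillin/streptomycin at 37 °C, 5% CO2. Cells per 96-well well: H157 10⁴, BHK-21 5×10⁴. After 24 h, monolayers were exposed to 100, 10, 1 or 0.1 µM compound for 48 h, with vincristine as standard. Cells were fixed in cold 50% TCA (4 °C, 1 h) and stained with 0.4% SRB in 1% acetic acid (30 min). Dye was dissolved in 10 mM Tris and read at A490 minus A630. Read-out was percent inhibition.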
(In general: Sulforhodamine B stains cellular protein and so reports cell mass.)

Assay [3] can be described thus: Anticancer activity against Syrian golden hamster BHK21 cells at 100 uM after 48 hrs by SRB assay. The note with it: Mesocricetus auratus, BHK-21, 48 h; read-out: GI. The format is functional. The gist of the method: as §2
In assay [4] the target is Acetylcholinesterase (Electrophorus electricus) (UniProt O42275). The assay is described as follows: Inhibition of electric eel acetylcholinesterase using acetylthiocholine iodide as substrate preincubated for 10 mins before substrate addition after 15 mins by Ellman's method. For orientation: Ellman's reagent forms a yellow product with free thiols.
Sequence of Acetylcholinesterase (Electrophorus electricus) (O42275 24-633 limits assumed): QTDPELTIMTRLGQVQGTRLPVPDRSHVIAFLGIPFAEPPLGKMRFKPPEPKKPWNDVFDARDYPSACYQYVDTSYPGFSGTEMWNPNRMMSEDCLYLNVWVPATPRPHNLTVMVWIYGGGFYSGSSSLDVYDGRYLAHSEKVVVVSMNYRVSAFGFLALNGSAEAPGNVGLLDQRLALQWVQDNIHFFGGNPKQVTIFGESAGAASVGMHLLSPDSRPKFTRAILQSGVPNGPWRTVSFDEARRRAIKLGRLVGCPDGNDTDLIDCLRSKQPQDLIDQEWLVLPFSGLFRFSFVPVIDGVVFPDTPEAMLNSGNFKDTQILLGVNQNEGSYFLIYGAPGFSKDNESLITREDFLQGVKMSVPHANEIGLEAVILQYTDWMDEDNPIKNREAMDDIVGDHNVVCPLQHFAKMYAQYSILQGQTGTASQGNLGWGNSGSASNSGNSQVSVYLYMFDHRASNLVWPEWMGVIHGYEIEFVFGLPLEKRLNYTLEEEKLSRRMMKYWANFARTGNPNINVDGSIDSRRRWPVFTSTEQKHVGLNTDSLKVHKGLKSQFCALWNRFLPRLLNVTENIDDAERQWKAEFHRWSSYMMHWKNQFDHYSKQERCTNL
Assay [5] has as its system NCI-H157. The assay is described as follows: Anticancer activity against human NCI-H157 cells at 10 uM after 48 hrs by SRB assay. The format is functional. The conditions noted are these: NCI-H157, 48 h, read-out: GI. The gist of the method:
as §2

The subject of assay [6] is NCI-H157. The assay is described as follows: Anticancer activity against human NCI-H157 cells at 1 uM after 48 hrs by SRB assay. The conditions noted are these: NCI-H157, 48 h, read-out: GI. Format: functional. In a few lines:
as §2

Assay [7] concerns the target Intestinal-type alkaline phosphatase (Bos taurus) (UniProt P19111). In words: Inhibition of calf intestinal alkaline phosphatase using p-nitrophenyl phosphate as substrate preincubated for 10 mins before substrate addition after 30 mins. The arrangement: concentration or dose not given beside the values.
The subject of assay [8] is Leishmania major. In words: Antileishmanial activity against promastigote form of Leishmania major at 10 uM after 72 hrs by MTT assay. The format is functional. In a few lines: as §1
Assay [9] can be described thus: Anticancer activity against Syrian golden hamster BHK21 cells at 0.1 uM after 48 hrs by SRB assay. Format: functional. The conditions noted are these: Mesocricetus auratus, BHK-21, 48 h; read-out: GI. The gist of the method:
as §2

For assay [10], the system named is Leishmania major. In words: Antileishmanial activity against promastigote form of Leishmania major at 0.1 uM after 72 hrs by MTT assay. Format: functional. The gist of the method:
as §1

Assay [11] is described as follows: Anticancer activity against Syrian golden hamster BHK21 cells at 1 uM after 48 hrs by SRB assay. Format: functional. The conditions noted are these: Mesocricetus auratus, BHK-21, 48 h; read-out: GI. The gist of the method: as §2
Assay [12] relates to Leishmania major. In words: Antileishmanial activity against promastigote form of Leishmania major at 1 uM after 72 hrs by MTT assay. The format is functional. The gist of the method: as §1
For assay [13], the target named is Cholinesterase (Homo sapiens, UniProt P06276). In words: Inhibition of human BChE using butyrylthiocholine iodide as substrate preincubated for 10 mins before substrate addition after 15 mins by Ellman's method. On the set-up: concentration or dose not given beside the values. The gist of the method:
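Ellman assay in 50 mM Tris-HCl, 0.1 M NaCl, 0.02 M MgCl2, pH 8.0, with DMSO at 1% final. hBChE (3.4 U/mg) is preincubated with compound for 10 min at 25 °C. Blanks lack enzyme or substrate. IC50 from linear regression.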

In assay [14] the test system is NCI-H157. The assay is described as follows: Anticancer activity against human NCI-H157 cells at 100 uM after 48 hrs by SRB assay. Format: functional. The note with it: NCI-H157, 48 h, read-out: GI. The gist of the method:
as §2

Assay [15] deals with NCI-H157. In words: Anticancer activity against human NCI-H157 cells at 0.1 uM after 48 hrs by SRB assay. The note with it: NCI-H157, 48 h, read-out: GI. The format is functional. In a few lines: as §2

Molecules are shown by their SMILES.

Sequence of Cholinesterase (P06276 whole entry): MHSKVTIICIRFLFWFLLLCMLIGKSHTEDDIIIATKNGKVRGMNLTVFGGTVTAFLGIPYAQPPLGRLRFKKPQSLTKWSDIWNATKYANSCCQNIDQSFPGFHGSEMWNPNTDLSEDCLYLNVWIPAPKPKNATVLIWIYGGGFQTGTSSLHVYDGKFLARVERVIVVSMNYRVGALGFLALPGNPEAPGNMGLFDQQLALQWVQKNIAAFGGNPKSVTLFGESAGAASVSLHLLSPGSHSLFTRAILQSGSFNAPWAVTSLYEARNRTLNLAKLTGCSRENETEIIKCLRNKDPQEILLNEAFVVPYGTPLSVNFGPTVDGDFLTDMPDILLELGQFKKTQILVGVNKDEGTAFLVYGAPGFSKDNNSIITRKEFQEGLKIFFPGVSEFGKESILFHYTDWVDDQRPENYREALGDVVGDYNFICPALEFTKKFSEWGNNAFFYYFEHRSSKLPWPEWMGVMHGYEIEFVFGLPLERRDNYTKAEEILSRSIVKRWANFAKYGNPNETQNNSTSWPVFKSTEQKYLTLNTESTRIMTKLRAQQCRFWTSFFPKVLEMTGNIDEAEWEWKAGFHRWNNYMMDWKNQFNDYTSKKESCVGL
Sequence of Intestinal-type alkaline phosphatase (Bos taurus) (P19111 20-506 limits assumed): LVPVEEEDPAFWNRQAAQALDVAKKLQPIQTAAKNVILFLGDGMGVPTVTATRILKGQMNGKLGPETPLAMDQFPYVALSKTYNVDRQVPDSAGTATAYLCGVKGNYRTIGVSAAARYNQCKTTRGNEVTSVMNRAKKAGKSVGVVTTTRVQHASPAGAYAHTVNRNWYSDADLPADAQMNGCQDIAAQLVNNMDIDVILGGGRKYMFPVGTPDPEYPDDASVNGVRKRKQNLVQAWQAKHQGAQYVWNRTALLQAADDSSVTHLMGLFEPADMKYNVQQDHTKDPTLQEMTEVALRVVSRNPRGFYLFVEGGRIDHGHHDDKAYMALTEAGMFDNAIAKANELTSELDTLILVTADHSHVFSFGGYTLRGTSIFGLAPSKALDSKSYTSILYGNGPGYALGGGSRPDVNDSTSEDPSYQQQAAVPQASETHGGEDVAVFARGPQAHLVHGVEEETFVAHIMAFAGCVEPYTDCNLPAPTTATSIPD

As to `Fc1cc(Cl)c(-c2nn3c(-c4ccncc4)nnc3s2)cc1F`, in [1], the inhibition (usually the share of the control response that was lost under treatment) at 100 µM came to 40.3%. In addition, the inhibition of growth at 10 µM in [2] amounted to 53.9%; in assay [5] it was 45.2%. The inhibition of growth at 100 µM in assay [3] was found to be 58.9%; in [14], 49.2%. For the same molecule, the inhibition in assay [4] stood at 47.2%; in [7], 31.6%; in assay [13] it was 18.2%. Further, the inhibition of growth at 1 µM is 41.4% in assay [6] and 49.7% in assay [11]. The molecule further returned an inhibition at 10 µM in [8] of 37.9%. For the same molecule, the inhibition of growth at 0.1 µM in [9] amounted to 46.7%; in assay [15], 36.4%. Moreover, testing at 0.1 µM in assay [10] gave an inhibition of 31.3%. Besides, in assay [12], the inhibition at 1 µM stood at 35.4%.
